From ChEMBL document CHEMBL1123397, “Antiarrhythmic activity of 17 beta-aminoestratrienes. Comparison of 3-ols and 3-acetates with the corresponding 3-(3-amino-2-hydroxypropyl) ethers” (1986)
In brackets after ≈: the same amount, converted by molar mass. Activity calls are given as the source filed them. No cut-off for these calls is given here.

Experiments:
[1] = species: Mus musculus; test: ED 50 value against aconitine-induced arrhythmias in mice; IA is Inactive; type: functional, organism-based
In short: (§1)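 Anaesthetised mice were given test compound intraperitoneally, then aconitine intravenously to induce arrhythmia. At least three doses were tested in separate groups (n = 6-10). ED50 is the dose raising the arrhythmogenic aconitine dose 50% above the control requirement.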

[2] = species: Cavia porcellus; test: Concentration required to reduce maximum following frequencu (MFF) of isolated guinea pig atria by 25%; type: functional
In short: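 Guinea pig left atria in an organ bath of Krebs solution at 35 °C, gassed with carbogen, electrically driven, isometric contractions recorded. Drugs added cumulatively; maximum following frequency determined 6 min after each concentration. Concentration reducing MFF by 25% (EC25) calculated from six preparations.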

[3] = tested on: Rattus norvegicus; test: Effect on heart rate after isoprenaline induced tachycardia in the anesthetized rat at 2 mg/kg dose; type: functional
In short: (§2)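 Same ligation protocol in anaesthetised male Wistar rats. Heart rate was taken from the lead II ECG at three points: just before i.v. drug or vehicle, 14 min after it (just before isoprenaline 10 μg/kg), and 1 min after isoprenaline. Pre vs post rates and isoprenaline responses vs controls were compared by Student's t test. Mean ± SEM of 7-12 observations.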

[4] = tested on: Rattus norvegicus; test: Effect on heart rate before isoprenaline induced tachycardia in the anesthetized rat at 2 mg/kg dose; type: functional
In short: (§3)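 Test drug or vehicle was given i.v., and isoprenaline (10 µg/kg) 14 min later. Heart rate was read from the lead II ECG just before drug, at 14 min (pre-isoprenaline) and 1 min after isoprenaline. Compared by Student's t test; 7–12 animals per group; mean ± SEM.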

[5] = tested on: Rattus norvegicus; test: Compound was tested for antagonism of Ventricular Fibrilloflutter (VF) evoked by coronary artery ligation in the rat measured at 0.05 mg/kg dose; type: functional, Heart
In short: (§4)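 Male Wistar rats, anaesthetised and artificially ventilated, with left thoracotomy; silk suture under main left coronary artery. After stabilization, test drug or vehicle i.v.; 14 min later isoprenaline 10 μg/kg; 1 min after that the ligature was tightened and VF incidence recorded over 30 min. Carotid pressure and lead II ECG monitored continuously. 7-12 animals per group.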

[6] = tested on: Rattus norvegicus; test: Effective dose that antagonized arrhythmias evoked by coronary artery ligation in the rat was measured at 1.0 mg/kg dose; type: functional
[7] = tested on: Rattus norvegicus; test: Mean change in heart rate recorded 14 min after the administration of compound.; type: functional; in short: as §3
[8] = tested on: Rattus norvegicus; test: Compound was tested for antagonism of arrhythmias evoked by coronary artery ligation in the rat measured at 1 mg/kg dose; type: functional; in short: as §4
[9] = species: Rattus norvegicus; test: Maximum increase in heart rate evoked by isoprenaline.; type: functional; in short: as §3
[10] = tested on: Rattus norvegicus; test: Antagonism of Ventricular Fibrilloflutter (VF) evoked by coronary artery ligation in the rat measured at 2 mg/kg dose; type: functional, Heart; in short: as §4
[11] = tested on: Rattus norvegicus; test: Effect on heart rate on 1 min post isoprenaline induced tachycardia in the anesthetized rat at 2.0 mg/kg dose.; type: functional; in short: as §3
[12] = species: Cavia porcellus; test: Compound was tested for antiarrhythmic activity (time taken to reach 50% repolarization) in guinea pig atria at 4(ug/mL) concentration; type: functional, Heart
In short: (§5)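 Guinea pig left atria pinned in a recording chamber, superfused with carbogen-gassed Krebs solution at 35 ± 0.5 °C and electrically stimulated. Transmembrane action potentials were recorded with conventional microelectrodes, giving RMP, AP height, APD50, APD90 and maximum rate of depolarization. Values are mean ± SEM from n cells across five preparations.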

[13] = tested on: Rattus norvegicus; test: Compound was tested for antagonism of Ventricular Fibrilloflutter (VF) evoked by coronary artery ligation in the rat measured at 1 mg/kg dose; type: functional, Heart; in short: as §4
[14] = species: Cavia porcellus; test: Compound was tested for antiarrhythmic activity (time taken to reach 90% repolarization) in guinea pig atria at 4(ug/mL) concentration; type: functional, Heart; in short: as §5
[15] = species: Cavia porcellus; test: Compound was tested for antiarrhythmic activity expressed as resting membrane potential (RMP) in guinea pig atria at 4 ug/mL concentration; type: functional; conditions: Heart; in short: as §5
[16] = species: Cavia porcellus; test: Compound was tested for antiarrhythmic activity expressed as action potential height (AP) in guinea pig atria at 4(ug/mL) concentration; type: functional, Heart; in short: as §5
[17] = species: Rattus norvegicus; test: Maximum increase in heart rate evoked by isoprenaline; type: functional; in short: as §3
[18] = tested on: Rattus norvegicus; test: Effect of teh compound on heart rate on 1 min post isoprenaline induced tachycardia in the anesthetized rat at 2.0 mg/kg dose.; type: functional; in short: as §2
[19] = species: Cavia porcellus; test: Compound was tested for antiarrhythmic activity (time taken to reach 90% repolarization) in guinea pig atria at 2(ug/mL) concentration; type: functional, Heart; in short: as §5
[20] = species: Cavia porcellus; test: Compound was tested for antiarrhythmic activity expressed as action potential height (AP) in guinea pig atria at 2(ug/mL) concentration; type: functional, Heart; in short: as §5
[21] = species: Cavia porcellus; test: Compound was tested for antiarrhythmic activity (maximum rate of phase 0 depolarization- MRD) in guinea pig atria at 2(ug/mL) concentration; type: functional, Heart; in short: as §5
[22] = species: Cavia porcellus; test: Compound was tested for antiarrhythmic activity (time taken to reach 90% repolarization) in guinea pig atria at 8(ug/mL) concentration; type: functional, Heart; in short: as §5
[23] = species: Cavia porcellus; test: Compound was tested for antiarrhythmic activity expressed as resting membrane potential (RMP) in guinea pig atria at 2 ug/mL concentration; type: functional; conditions: Heart; in short: as §5
[24] = species: Cavia porcellus; test: Compound was tested for antiarrhythmic activity (time taken to reach 50% repolarization) in guinea pig atria at 2(ug/mL) concentration; type: functional, Heart; in short: as §5
[25] = species: Cavia porcellus; test: Compound was tested for antiarrhythmic activity expressed as action potential height (AP) in guinea pig atria at 8(ug/mL) concentration; type: functional, Heart; in short: as §5
[26] = species: Cavia porcellus; test: Compound was tested for antiarrhythmic activity (time taken to reach 50% repolarization) in guinea pig atria at 8(ug/mL) concentration; type: functional, Heart; in short: as §5
[27] = species: Cavia porcellus; test: Compound was tested for antiarrhythmic activity expressed as resting membrane potential (RMP) in guinea pig atria at 8 ug/mL concentration; type: functional; conditions: Heart; in short: as §5
[28] = tested on: Rattus norvegicus; test: Compound that antagonized arrhythmias evoked by coronary artery ligation in the rat was measured at 1.0 mg/kg dose; type: functional; in short: as §4
[29] = species: Cavia porcellus; test: Compound was tested for antiarrhythmic activity (maximum rate of phase 0 depolarization- MRD) in guinea pig atria at 4(ug/mL) concentration; type: functional, Heart; in short: as §5
[30] = species: Cavia porcellus; test: Compound was tested for antiarrhythmic activity (maximum rate of phase 0 depolarization- MRD) in guinea pig atria at 8(ug/mL) concentration; type: functional, Heart; in short: as §5
[31] = tested on: Rattus norvegicus; test: Compound was tested for antagonism of Ventricular Fibrilloflutter (VF) evoked by coronary artery ligation in the rat measured at 0.5 mg/kg dose; type: functional, Heart; in short: as §4
[32] = species: Mus musculus; test: ED 50 value against aconitine-induced arrhythmias in mice; type: functional; in short: as §1
[33] = tested on: Rattus norvegicus; test: Effect on heart rate before isoprenaline induced tachycardia in the anesthetized rat at 1 mg/kg dose; type: functional; in short: as §2
[34] = tested on: Rattus norvegicus; test: Compound that antagonized arrhythmias evoked by coronary artery ligation in the rat was measured at 0.05 mg/kg dose; type: functional; in short: as §4
[35] = tested on: Rattus norvegicus; test: Effect on heart rate after isoprenaline induced tachycardia in the anesthetized rat at 1 mg/kg dose; type: functional; in short: as §2
[36] = tested on: Rattus norvegicus; test: Effect on heart rate on 1 min post isoprenaline induced tachycardia in the anesthetized rat at 1 mg/kg dose.; type: functional; in short: as §3
[37] = tested on: Rattus norvegicus; test: Compound that antagonized arrhythmias evoked by coronary artery ligation in the rat was measured at 0.2 mg/kg dose; type: functional; in short: as §4
[38] = tested on: Rattus norvegicus; test: Effect on heart rate before isoprenaline induced tachycardia in the anesthetized rat at 0.2 mg/kg dose; type: functional; in short: as §2
[39] = tested on: Rattus norvegicus; test: Compound was tested for antagonism of Ventricular Fibrilloflutter (VF) evoked by coronary artery ligation in the rat measured at 0.2 mg/kg dose; type: functional, Heart; in short: as §4
[40] = tested on: Rattus norvegicus; test: Effect on heart rate 1 min post isoprenaline induced tachycardia in the anesthetized rat at 0.2 mg/kg dose.; type: functional; in short: as §2

Compound: CNC1[C@H](O)C[C@H]2[C@@H]3CCc4cc(OCC(O)CNC(C)C)ccc4[C@H]3CC[C@]12C (stereo partly specified)
- ED50 [1]: inactive
- EC25 [2]: 21 µg/mL (≈ 50.4 µM)

Compound: CNC1[C@H](O)C[C@H]2[C@@H]3CCc4cc(OCC(O)CNC(C)(C)C)ccc4[C@H]3CC[C@]12C (stereo partly specified)
- Heart rate [3]: 294 beats min-1
- Heart rate [4]: 415 beats min-1
- VF [5]: 67%
- ED50 [1]: inactive
- ED50 [6]: 0.7 mg/kg
- Change [7]: -29.2%
- VF [8]: 25%
- EC25 [2]: 38.6 µg/mL (≈ 89.6 µM)
- Increase [9]: 3%
- VF [10]: 0%
- Heart rate [11]: 302 beats min-1

Compound: CC(C)NCC(O)COc1ccc2c(c1)CC[C@@H]1[C@@H]2CC[C@]2(C)C(N(C)C)[C@H](O)C[C@@H]12 (stereo partly specified)
- Heart rate [3]: 366 beats min-1
- Heart rate [4]: 394 beats min-1
- APD50 [12]: 20.7 ms
- VF [13]: 13%
- APD90 [14]: 64.8 ms
- RMP [15]: 70.4 mV
- AP [16]: 81.6 mV
- Increase [17]: 0%
- Heart rate [18]: 366 beats min-1
- APD90 [19]: 69.8 ms
- ED50 [1]: inactive
- AP [20]: 83.8 mV
- MRD [21]: 139.5 V s-1
- APD90 [22]: 64.9 ms
- RMP [23]: 71 mV
- Change [7]: -7.1%
- APD50 [24]: 26 ms
- AP [25]: 79.5 mV
- APD50 [26]: 19.5 ms
- RMP [27]: 69.1 mV
- ED50 at 1 mg/kg [28]: < 1 mg/kg
- EC25 [2]: 13.7 µg/mL (≈ 31.8 µM)
- MRD [29]: 124 V s-1
- MRD [30]: 139.3 V s-1

Compound: CN(C)C1[C@H](O)C[C@H]2[C@@H]3CCc4cc(OCC(O)CNC(C)(C)C)ccc4[C@H]3CC[C@]12C (stereo partly specified)
- Heart rate [3]: 325 beats min-1
- Heart rate [4]: 393 beats min-1
- VF [13]: 38%
- ED50 [1]: inactive
- VF [31]: 44%
- ED50 [6]: 0.5 mg/kg
- Change [7]: -17.3%
- EC25 [2]: 17.1 µg/mL (≈ 38.5 µM)
- Increase [9]: 4.6%
- VF [10]: 0%
- Heart rate [11]: 340 beats min-1

Compound: CC(=O)Oc1ccc2c(c1)CC[C@@H]1[C@@H]2CC[C@]2(C)C(N(C)C)[C@H](O)C[C@@H]12 (stereo partly specified)
- ED50 [32]: 6.5 mg/kg
- EC25 [2]: 0.99 µg/mL (≈ 2.77 µM)

Compound: CCCNCC(O)COc1ccccc1C(=O)CCc1ccccc1 (stereo unspecified) [PROPAFENONE]
- ED50 [32]: 24.3 mg/kg
- Heart rate [33]: 443 beats min-1
- ED50 [34]: 0.7 mg/kg
- Change [7]: -11.7%
- EC25 [2]: 1.85 µg/mL (≈ 5.42 µM)
- Heart rate [35]: 391 beats min-1
- Heart rate [36]: 445 beats min-1
- Increase [9]: 13.8%

Compound: CNC1[C@H](O)C[C@H]2[C@@H]3CCc4cc(OC(C)=O)ccc4[C@H]3CC[C@]12C (stereo partly specified)
- ED50 at 0.2 mg/kg [37]: < 0.2 mg/kg
- Heart rate [38]: 403 beats min-1
- ED50 [32]: 9 mg/kg
- Change [7]: -10.9%
- EC25 [2]: 5.06 µg/mL (≈ 14.7 µM)
- Increase [9]: 9.2%
- VF [39]: 29%
- Heart rate [40]: 392 beats min-1
